One block for each compound: values may come before it. Calls of active or inactive are those of the source. The rule behind the calls is not given here.
What was measured:
Rattus norvegicus [1] = organism: Rattus norvegicus; assay: Thyromimetic activity (induction of GPDH) in rat liver expressed as percentage of ratio of the ED50 for T3 to that of the test compound; Full agonist; type: functional, organism-based; settings: filed as agonist
In short: (§1)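 Hypothyroid rats received a single intramuscular injection in 0.15 M NaCl/0.01 M NaOH vehicle (1 mL/kg), up to 50 mg/kg. Mitochondrial GPDH activity was measured in the organ 48 h later. Dose-response curves were fitted to a hyperbola by nonlinear fitting to give ED50, and rel ED50 = (ED50 T3 / ED50 compound) × 100. Where the maximum was below T3's, the percent of maximal response at 50 mg/kg was calculated.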

[2] = target: T1, Thyroid hormone receptor beta (Rattus norvegicus) (UniProt P18113); assay: Thyromimetic activity (induction of GPDH) in rat heart expressed as percentage of ratio of the ED50 for T3; F= Full agonist; type: functional, tissue-based; settings: filed as agonist; in short: as §1
T1 sequence (whole entry): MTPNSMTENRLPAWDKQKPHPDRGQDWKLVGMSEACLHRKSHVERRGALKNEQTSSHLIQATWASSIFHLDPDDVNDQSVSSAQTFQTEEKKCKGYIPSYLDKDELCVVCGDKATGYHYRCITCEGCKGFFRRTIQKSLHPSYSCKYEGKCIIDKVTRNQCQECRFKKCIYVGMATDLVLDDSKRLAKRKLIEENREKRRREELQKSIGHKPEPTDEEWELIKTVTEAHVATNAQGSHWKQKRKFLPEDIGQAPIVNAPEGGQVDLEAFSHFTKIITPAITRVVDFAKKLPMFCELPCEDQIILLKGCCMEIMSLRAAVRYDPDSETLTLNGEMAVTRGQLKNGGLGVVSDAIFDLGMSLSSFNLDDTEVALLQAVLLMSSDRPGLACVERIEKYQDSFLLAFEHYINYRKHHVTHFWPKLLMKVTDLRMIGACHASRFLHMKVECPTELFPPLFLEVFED

[3] = target: T1, Thyroid hormone receptor beta (Rattus norvegicus); assay: Thyromimetic activity (induction of GPDH) in rat liver expressed as percentage of ratio of the ED50 for T3; F= Full agonist; type: functional; settings: filed as agonist; in short: as §1
[4] = pKa for compound was evaluated; type: physicochemical
[5] = target: T1, Thyroid hormone receptor beta (Rattus norvegicus); assay: Thyromimetic activity (induction of GPDH) in rat heart expressed as percentage of ratio of the ED50 for T3; I= Inactive; type: functional, tissue-based; in short: as §1
Rattus norvegicus [6] = assay: Relative in vivo thyromimetic potency (GPDH induction) in rat heart, expressed as percent ratio of ED50 for T3 to that of compound; F= Full agonist; settings: filed as agonist
Rattus norvegicus [7] = organism: Rattus norvegicus; assay: Thyromimetic activity (induction of GPDH) in rat liver expressed as percentage of ratio of the ED50 for T3 to that of the test compound; I= Inactive; type: functional, organism-based; in short: as §1
Rattus norvegicus [8] = organism: Rattus norvegicus; assay: Thyromimetic activity (induction of GPDH) in rat heart expressed as percentage of ratio of the ED50 for T3 to that of the test compound; LM= Low maximum response; type: functional, organism-based; settings: filed as partial agonist; in short: as §1
Rattus norvegicus [9] = organism: Rattus norvegicus; assay: Thyromimetic activity (induction of GPDH) in rat heart expressed as percentage of ratio of the ED50 for T3 to that of the test compound; Full agonist; type: functional, organism-based; settings: filed as agonist; in short: as §1

SMILES: CCC(=O)c1cc(Oc2c(I)cc(CC(N)C(=O)O)cc2I)ccc1O (stereo unspecified)
Relative ED50 (Rattus norvegicus [1]): Agonist

SMILES: NC(Cc1cc(I)c(Oc2ccc(O)c(Cl)c2)c(I)c1)C(=O)O (stereo unspecified)
pKa [4]: 8.56

SMILES: NC(Cc1cc(I)c(Oc2ccc(O)c(F)c2)c(I)c1)C(=O)O (stereo unspecified)
pKa [4]: 8.73 | Relative ED50 [3]: Agonist | Relative ED50 (Rattus norvegicus [6]): Agonist

SMILES: CCCCOCc1cc(Oc2c(I)cc(CC(N)C(=O)O)cc2I)ccc1O (stereo unspecified)
Relative ED50 [2]: Agonist | Relative ED50 [3]: Agonist

SMILES: CC(=O)NCCCc1cc(Oc2c(I)cc(CC(N)C(=O)O)cc2I)ccc1O (stereo unspecified)
Relative ED50 [5]: inactive

SMILES: NC(Cc1cc(I)c(Oc2ccc(O)c(-c3ccccc3)c2)c(I)c1)C(=O)O (stereo unspecified)
pKa [4]: 10

SMILES: NC(Cc1cc(I)c(Oc2ccc(O)c(CCCCO)c2)c(I)c1)C(=O)O (stereo unspecified)
Relative ED50 (Rattus norvegicus [8]): Partial agonist

SMILES: NC(Cc1cc(I)c(Oc2ccc(O)c(Cc3ccccc3)c2)c(I)c1)C(=O)O (stereo unspecified)
pKa [4]: 10.1

SMILES: CCCC(=O)NCc1cc(Oc2c(I)cc(CC(N)C(=O)O)cc2I)ccc1O (stereo unspecified)
Relative ED50 [5]: inactive | Relative ED50 (Rattus norvegicus [7]): inactive

SMILES: NCc1cc(Oc2c(I)cc(CC(N)C(=O)O)cc2I)ccc1O (stereo unspecified)
Relative ED50 [5]: inactive | Relative ED50 (Rattus norvegicus [7]): inactive

SMILES: NC(Cc1cc(I)c(Oc2ccc(O)c(C=O)c2)c(I)c1)C(=O)O (stereo unspecified)
pKa [4]: 8.37 | Relative ED50 (Rattus norvegicus [9]): Agonist

SMILES: COCCCCc1cc(Oc2c(I)cc(CC(N)C(=O)O)cc2I)ccc1O (stereo unspecified)
Relative ED50 [2]: Agonist

SMILES: CC(C)(C)c1cc(Oc2c(I)cc(CC(N)C(=O)O)cc2I)ccc1O (stereo unspecified)
pKa [4]: 10.6

SMILES: CC(=O)c1cc(Oc2c(I)cc(CC(N)C(=O)O)cc2I)ccc1O (stereo unspecified)
pKa [4]: 10.1

SMILES: NC(Cc1cc(I)c(Oc2ccc(O)c(O)c2)c(I)c1)C(=O)O (stereo unspecified)
pKa [4]: 9.34

SMILES: NC(Cc1cc(I)c(Oc2ccc(O)c([N+](=O)[O-])c2)c(I)c1)C(=O)O (stereo unspecified)
pKa [4]: 7.23 | Relative ED50 [2]: Agonist

The next lines start with results.

Relative ED50 [2]: Agonist | Relative ED50 [3]: Agonist
SMILES: CC(C)Cc1cc(Oc2c(I)cc(CC(N)C(=O)O)cc2I)ccc1O (stereo unspecified)

Relative ED50 [3]: Agonist
SMILES: CCCCSCc1cc(Oc2c(I)cc(CC(N)C(=O)O)cc2I)ccc1O (stereo unspecified)

pKa [4]: 10.3
SMILES: C=CCc1cc(Oc2c(I)cc(CC(N)C(=O)O)cc2I)ccc1O (stereo unspecified)

pKa [4]: 10.5
SMILES: CC(C)c1cc(Oc2c(I)cc(CC(N)C(=O)O)cc2I)ccc1O (stereo unspecified)

Relative ED50 [5]: inactive
SMILES: CCC(=O)NCCc1cc(Oc2c(I)cc(CC(N)C(=O)O)cc2I)ccc1O (stereo unspecified)

pKa [4]: 8.45
SMILES: NC(Cc1cc(I)c(Oc2ccc(O)c(Br)c2)c(I)c1)C(=O)O (stereo unspecified)

Relative ED50 [5]: inactive
SMILES: NC(Cc1cc(I)c(Oc2ccc(O)c(C(=O)O)c2)c(I)c1)C(=O)O (stereo unspecified)
Relative ED50 (Rattus norvegicus [7]): inactive

Relative ED50 [3]: Agonist
SMILES: NC(Cc1cc(I)c(Oc2ccc(O)c(C3CCCCC3)c2)c(I)c1)C(=O)O (stereo unspecified)

pKa [4]: 8.51
SMILES: N[C@@H](Cc1cc(I)c(Oc2ccc(O)c(I)c2)c(I)c1)C(=O)O [LIOTHYRONINE]

pKa [4]: 9.99
SMILES: N[C@@H](Cc1cc(I)c(Oc2ccc(O)cc2)c(I)c1)C(=O)O

Relative ED50 [2]: Agonist
SMILES: CCCCc1cc(Oc2c(I)cc(CC(N)C(=O)O)cc2I)ccc1O (stereo unspecified)

Relative ED50 [3]: Agonist
SMILES: CCOCCCc1cc(Oc2c(I)cc(CC(N)C(=O)O)cc2I)ccc1O (stereo unspecified)

Relative ED50 [2]: Agonist | Relative ED50 [3]: Agonist
SMILES: NC(Cc1cc(I)c(Oc2ccc(O)c(CC3CCCCC3)c2)c(I)c1)C(=O)O (stereo unspecified)

Relative ED50 [2]: Agonist | Relative ED50 [3]: Agonist
SMILES: CCC(C)c1cc(Oc2c(I)cc(CC(N)C(=O)O)cc2I)ccc1O (stereo unspecified)

pKa [4]: 9.85 | Relative ED50 [2]: Agonist
SMILES: COCc1cc(Oc2c(I)cc(CC(N)C(=O)O)cc2I)ccc1O (stereo unspecified)

pKa [4]: 10.3
SMILES: Cc1cc(Oc2c(I)cc(CC(N)C(=O)O)cc2I)ccc1O (stereo unspecified)

pKa [4]: 9.92
SMILES: NC(Cc1cc(I)c(Oc2ccc(O)c(CO)c2)c(I)c1)C(=O)O (stereo unspecified)

Relative ED50 [5]: inactive
SMILES: NCCc1cc(Oc2c(I)cc(CC(N)C(=O)O)cc2I)ccc1O (stereo unspecified)

From ChEMBL document CHEMBL1123960, “Thyroid hormone analogues. Synthesis of 3'-substituted 3,5-diiodo-L-thyronines and quantitative structure-activity studies of in vitro and in vivo thyromimetic activities in rat liver and heart” (J Med Chem, 1988)
